The text below walks through data of ChEMBL document CHEMBL1156246 (J Med Chem, 2009).

Series [1] has as its system Mus musculus. Briefly: Anticonvulsant activity in ip dosed albino mouse assessed as protection against subcutaneous metrazole-induced seizures. The format is functional, organism-based. The procedure, abridged:
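Male albino Carworth Farms No. 1 mice, dosed intraperitoneally; subcutaneous metrazol seizure model run by previously reported methods under the NIH Anticonvulsant Screening Program; protection against seizures scored.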

In series [2] the test system is Rattus norvegicus. Description: Toxicity in Sprague-Dawley rat assessed as occurrence of ataxia at 300 mg/kg, po. The format is organism-based. Also on record: dose 300 mg/kg, route oral. Conditions: in vivo.
In series [3] the test system is Rattus norvegicus. Description: Anticonvulsant activity in po dosed Sprague-Dawley rat assessed as protection against maximal electroshock-induced seizures. In kind it is functional. Summed up: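 Male rodents screened through the NIH Anticonvulsant Screening Program: albino Carworth Farms No. 1 mice given compound ip, albino Sprague-Dawley rats given compound po. Maximal electroshock test: tonic hindlimb seizures were induced by corneal electrical stimulation. ED50 is given in mg/kg.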

Series [4] deals with Rattus norvegicus. Description: Anticonvulsant activity against maximal electroshock-induced seizures in po dosed Sprague-Dawley rat assessed as time of peak effect. The format is functional.
Series [5] relates to Mus musculus. Briefly: Anticonvulsant activity against maximal electroshock-induced seizures in ip dosed albino mouse assessed as time of peak effect. The format is functional.
For series [6], the system named is Mus musculus. Description: Neurotoxicity in ip dosed albino mouse assessed as time of peak effect by rotarod test. The format is toxicity, organism-based. The following applies: in vivo.
In series [7] the test system is Rattus norvegicus. Briefly: Anticonvulsant activity in po dosed Sprague-Dawley rat assessed as protection against subcutaneous metrazole-induced seizures. The format is functional, organism-based. The procedure, abridged: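 Male albino Sprague-Dawley rats, oral dosing; subcutaneous metrazol seizure test by previously reported methods within the NIH Anticonvulsant Screening Program.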

The source made the active and inactive calls. The calls are words filed in the database; no cut-off is given here.

As for `O=C1NC(=O)C(c2ccccc2)(c2ccccc2)N1` [PHENYTOIN], the result in series [1] and in series [7] was inactive. In series [2], the Activity result is given as “Non-toxic”. Moreover, the 50% effective dose (ED50) in series [3] is greater than 30 mg/kg. Besides, the Time stood at 4 h in series [4], 2 h in series [5] and 2 h in series [6].
